One data set relates to PC-9. The data set can be described thus: cells. Format: functional, cell-based. Conditions: Homo sapiens, PC-9, 72 h.
Data set [1] addresses RAC-alpha serine/threonine-protein kinase (Homo sapiens) (UniProt P31749). In words: Inhibition of AKT phosphorylation in human PC9 Gefitinib-resistant (GR) cells at 0.01 to 1 uM incubated for 16 hrs by immunoblot analysis. Type of data set: cell-based. Particulars: PC9 Gefitinib-resistant (GR) cell, dose 0.01-1 µM.
The target of data set [2] is Mitogen-activated protein kinase; ERK1/ERK2 (Homo sapiens) (UniProt P27361+P28482). The data set can be described thus: Inhibition of ERK1/2 phosphorylation in human NCI-H1975 cells at 0.01 to 1.0 uM incubated for 16 hrs by immunoblot analysis. Type of data set: cell-based. Particulars: dose 0.01-1 µM.
Chain of Mitogen-activated protein kinase; ERK1/ERK2 (Homo sapiens) (P27361 whole entry, looked up): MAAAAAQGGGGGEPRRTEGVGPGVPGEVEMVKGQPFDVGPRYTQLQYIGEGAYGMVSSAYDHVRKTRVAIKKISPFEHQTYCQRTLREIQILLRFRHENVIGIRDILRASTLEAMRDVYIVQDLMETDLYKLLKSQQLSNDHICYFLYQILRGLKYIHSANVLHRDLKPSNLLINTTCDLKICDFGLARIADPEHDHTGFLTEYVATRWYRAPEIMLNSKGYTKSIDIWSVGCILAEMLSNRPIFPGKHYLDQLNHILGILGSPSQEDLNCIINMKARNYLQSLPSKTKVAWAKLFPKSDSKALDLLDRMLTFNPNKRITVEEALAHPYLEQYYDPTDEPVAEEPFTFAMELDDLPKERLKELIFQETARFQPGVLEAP
Chain of Mitogen-activated protein kinase; ERK1/ERK2 (Homo sapiens) (P28482 whole entry, looked up): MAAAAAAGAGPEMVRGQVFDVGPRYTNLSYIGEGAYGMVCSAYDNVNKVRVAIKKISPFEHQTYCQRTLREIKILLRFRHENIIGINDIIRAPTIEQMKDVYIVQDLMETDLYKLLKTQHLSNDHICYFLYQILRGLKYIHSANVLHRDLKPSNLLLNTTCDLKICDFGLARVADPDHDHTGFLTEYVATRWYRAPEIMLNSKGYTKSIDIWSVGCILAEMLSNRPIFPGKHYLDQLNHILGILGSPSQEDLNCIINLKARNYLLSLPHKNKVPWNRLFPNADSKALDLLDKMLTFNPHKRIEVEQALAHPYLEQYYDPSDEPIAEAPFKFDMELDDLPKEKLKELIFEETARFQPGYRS
Data set [3] deals with Serine/threonine-protein kinase DCLK3 (Homo sapiens, UniProt Q9C098). The data set can be described thus: Binding affinity to DCAMKL3 (unknown origin) assessed as dissociation constant.
Chain of Serine/threonine-protein kinase DCLK3 (Q9C098 whole entry): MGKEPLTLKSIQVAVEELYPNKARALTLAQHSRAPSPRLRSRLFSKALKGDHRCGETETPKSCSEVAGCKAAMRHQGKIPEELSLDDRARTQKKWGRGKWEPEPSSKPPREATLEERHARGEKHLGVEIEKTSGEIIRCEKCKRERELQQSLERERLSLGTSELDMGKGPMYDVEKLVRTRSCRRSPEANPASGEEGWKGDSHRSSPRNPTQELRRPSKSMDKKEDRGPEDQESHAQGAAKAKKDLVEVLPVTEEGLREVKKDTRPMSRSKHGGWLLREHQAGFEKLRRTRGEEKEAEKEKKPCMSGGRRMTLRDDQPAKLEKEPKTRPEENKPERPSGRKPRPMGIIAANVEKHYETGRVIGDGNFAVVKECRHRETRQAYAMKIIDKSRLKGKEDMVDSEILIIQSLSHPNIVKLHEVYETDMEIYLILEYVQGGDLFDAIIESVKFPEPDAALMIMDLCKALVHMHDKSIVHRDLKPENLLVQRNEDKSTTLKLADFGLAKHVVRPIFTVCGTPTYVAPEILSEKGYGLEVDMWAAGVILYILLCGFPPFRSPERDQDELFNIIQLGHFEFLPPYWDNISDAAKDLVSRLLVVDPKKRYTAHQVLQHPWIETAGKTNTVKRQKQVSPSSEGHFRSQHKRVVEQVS
Another data set deals with Focal adhesion kinase 1 (Homo sapiens, UniProt Q05397). In words: Binding affinity to FAK (unknown origin) assessed as dissociation constant.
Chain of Focal adhesion kinase 1 (Q05397 whole entry): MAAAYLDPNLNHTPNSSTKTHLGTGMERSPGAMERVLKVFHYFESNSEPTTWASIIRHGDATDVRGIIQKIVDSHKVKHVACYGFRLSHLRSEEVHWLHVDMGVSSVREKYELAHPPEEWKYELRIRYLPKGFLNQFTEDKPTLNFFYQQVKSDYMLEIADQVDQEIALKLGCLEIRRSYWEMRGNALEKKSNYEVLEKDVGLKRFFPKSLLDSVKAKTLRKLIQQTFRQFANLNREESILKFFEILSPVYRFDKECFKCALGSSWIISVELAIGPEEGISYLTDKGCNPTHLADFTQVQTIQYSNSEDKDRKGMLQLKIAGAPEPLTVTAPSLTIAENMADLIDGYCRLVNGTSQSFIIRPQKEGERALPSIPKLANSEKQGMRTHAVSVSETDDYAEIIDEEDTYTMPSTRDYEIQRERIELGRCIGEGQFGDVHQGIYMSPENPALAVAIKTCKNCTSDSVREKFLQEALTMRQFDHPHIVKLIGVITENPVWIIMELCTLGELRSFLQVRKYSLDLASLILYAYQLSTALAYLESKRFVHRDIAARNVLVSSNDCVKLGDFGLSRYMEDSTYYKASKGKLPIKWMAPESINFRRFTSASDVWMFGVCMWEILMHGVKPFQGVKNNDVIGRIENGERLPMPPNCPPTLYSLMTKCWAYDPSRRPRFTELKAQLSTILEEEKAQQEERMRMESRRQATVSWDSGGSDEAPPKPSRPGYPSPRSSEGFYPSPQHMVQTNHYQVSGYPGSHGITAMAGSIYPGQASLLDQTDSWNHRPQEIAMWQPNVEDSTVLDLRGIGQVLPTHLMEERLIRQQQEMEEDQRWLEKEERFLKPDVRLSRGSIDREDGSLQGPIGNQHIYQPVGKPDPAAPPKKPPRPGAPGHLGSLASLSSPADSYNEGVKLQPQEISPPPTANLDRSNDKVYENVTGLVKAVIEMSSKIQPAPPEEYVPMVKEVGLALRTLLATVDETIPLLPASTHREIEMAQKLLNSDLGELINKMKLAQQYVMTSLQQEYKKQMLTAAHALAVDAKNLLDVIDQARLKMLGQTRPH
Data set [4] addresses NUAK family SNF1-like kinase 2 (Homo sapiens, UniProt Q9H093). In words: Binding affinity to SNARK (unknown origin) assessed as dissociation constant.
The nature of data set [5]: AUC(0 to t) in mouse at 1 mg/kg, iv administered as single dose. Conditions: in vivo. Format: ADME, organism-based.
Data set [6] can be described thus: Tmax in mouse at 10 mg/kg, po administered as single dose. Format: ADME, organism-based. Particulars: in vivo.
Data set [7] can be described thus: Half-life in mouse at 10 mg/kg, po administered as single dose. Type of data set: ADME, organism-based. Conditions: in vivo.
Data set [8] can be described thus: Oral bioavailability in mouse at 10 mg/kg administered as single dose. Particulars: in vivo. Format: ADME, organism-based.
Data set [9] is described as follows: Drug concentration in mouse plasma at 1 mg/kg, iv administered as single dose and measured after 2 hrs. Format: ADME, organism-based.
Data set [10] is described as follows: Drug concentration in mouse plasma at 10 mg/kg, po administered as single dose and measured after 0.5 hrs. Format: ADME, organism-based.
Data set [11] is described as follows: Drug concentration in mouse plasma at 10 mg/kg, po administered as single dose and measured after 8 hrs. Format: ADME, organism-based.
Data set [12] can be described thus: Toxicity in mouse harboring EGFR del E746_A750/T790M mutant assessed as effect on total white blood cell count at 25 mg/kg administered via gavage for 2 weeks. Type of data set: organism-based. Particulars: in vivo, po, 336 h. The procedure, abridged:
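Inducible bitransgenic tumor mice gavaged daily, 25 mg/kg, vehicle NMP (10% 1-methyl-2-pyrrolidinone, 90% PEG-300), compared against vehicle-treated mice; weight, serum creatine and total white blood cell count monitored during the study.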

The subject of data set [13] is Mus musculus. In words: In vivo inhibition of AKT phosphorylation in transgenic mouse harboring EGFR L858R/T790M mutant at 2.5 to 25 mg/kg administered as two doses separated by 16 hours by immunoblot analysis. Format: functional, organism-based. Particulars: dose 2.5-25 mg/kg. A general note: A western blot detects proteins with antibodies after separation by electrophoresis.

Data set [14] deals with Mus musculus. The data set can be described thus: In vivo inhibition of ERK1/2 phosphorylation in transgenic mouse harboring EGFR L858R/T790M mutant at 2.5 to 25 mg/kg administered as two doses separated by 16 hours by immunoblot analysis. Type of data set: functional, organism-based. Conditions: dose 2.5-25 mg/kg. The procedure, abridged:
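Transgenic mice gavaged with compound in 10% 1-methyl-2-pyrrolidinone:90% PEG-300 vehicle; phosphorylation assessed in tissue by immunoblotting per standard protocols.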

In data set [15] the test system is Mus musculus. The data set can be described thus: Invivo antitumor activity in transgenic mouse harboring EGFR del19/T790M mutant assessed as decrease in cellularity at 25 mg/kg administered via gavage for 2 weeks by H&E staining based analysis. Type of data set: functional, organism-based. The procedure, abridged:
(§1)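 EGFR-TL (L858R/T790M) or exon19 deletion-T790M (TD) inducible bitransgenic mice dosed by oral gavage daily at 25 mg/kg; vehicle 10% 1-methyl-2-pyrrolidinone:90% PEG-300. Tumors followed by MRI; lung histology by standard protocols.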

Data set [16] relates to Mus musculus. The data set can be described thus: Invivo antitumor activity in transgenic mouse harboring EGFR del19/T790M mutant assessed as increase in fibrosis at 25 mg/kg administered via gavage for 2 weeks by H&E staining based analysis. Type of data set: functional, organism-based. In short, it runs like this: as §1
The subject of data set [17] is Mus musculus. In words: Invivo antitumor activity in transgenic mouse harboring EGFR L858R/T790M mutant assessed as reduction in small residual nodules in tumor at 25 mg/kg administered via gavage for 2 weeks by H&E staining based analysis. Type of data set: functional, organism-based. In short, it runs like this: as §1
Data set [18] deals with Mus musculus. In words: Invivo antitumor activity in transgenic mouse harboring EGFR L858R/T790M mutant assessed as reduction in nodule remnants in tumor at 25 mg/kg administered via gavage for 2 weeks by H&E staining based analysis. Format: functional, organism-based. The procedure, abridged: as §1
In data set [19] the test system is Mus musculus. In words: Invivo antitumor activity in transgenic mouse harboring EGFR L858R/T790M mutant assessed as remodelling/scarring at 25 mg/kg administered via gavage for 2 weeks by H&E staining based analysis. Type of data set: functional, organism-based. The procedure, abridged:
as §1

Data set [20] has as its target Tyrosine-protein kinase Tec (Homo sapiens) (UniProt P42680). In words: Inhibition of TEC (unknown origin).

The source made the active and inactive calls. No cut-off for these calls is given here.

Chain of Tyrosine-protein kinase Tec (Homo sapiens) (P42680 whole entry, looked up): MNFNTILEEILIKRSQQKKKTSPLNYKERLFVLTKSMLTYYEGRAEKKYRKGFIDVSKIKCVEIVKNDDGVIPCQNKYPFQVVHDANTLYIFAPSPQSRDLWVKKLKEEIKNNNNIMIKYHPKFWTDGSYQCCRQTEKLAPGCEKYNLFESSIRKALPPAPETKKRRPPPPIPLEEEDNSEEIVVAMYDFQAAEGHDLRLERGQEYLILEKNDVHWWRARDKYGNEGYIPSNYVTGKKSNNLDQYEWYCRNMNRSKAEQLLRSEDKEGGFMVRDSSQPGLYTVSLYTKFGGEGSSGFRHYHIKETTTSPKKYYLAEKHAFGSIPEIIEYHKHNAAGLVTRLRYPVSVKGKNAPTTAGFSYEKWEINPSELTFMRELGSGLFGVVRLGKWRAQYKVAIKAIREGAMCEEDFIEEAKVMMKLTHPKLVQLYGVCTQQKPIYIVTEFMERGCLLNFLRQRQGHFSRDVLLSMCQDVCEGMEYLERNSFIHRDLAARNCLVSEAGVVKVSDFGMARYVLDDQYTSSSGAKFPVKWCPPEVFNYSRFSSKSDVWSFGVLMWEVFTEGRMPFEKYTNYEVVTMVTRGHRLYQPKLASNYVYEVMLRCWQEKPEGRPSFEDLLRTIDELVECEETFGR
Chain of RAC-alpha serine/threonine-protein kinase (Homo sapiens) (P31749 whole entry): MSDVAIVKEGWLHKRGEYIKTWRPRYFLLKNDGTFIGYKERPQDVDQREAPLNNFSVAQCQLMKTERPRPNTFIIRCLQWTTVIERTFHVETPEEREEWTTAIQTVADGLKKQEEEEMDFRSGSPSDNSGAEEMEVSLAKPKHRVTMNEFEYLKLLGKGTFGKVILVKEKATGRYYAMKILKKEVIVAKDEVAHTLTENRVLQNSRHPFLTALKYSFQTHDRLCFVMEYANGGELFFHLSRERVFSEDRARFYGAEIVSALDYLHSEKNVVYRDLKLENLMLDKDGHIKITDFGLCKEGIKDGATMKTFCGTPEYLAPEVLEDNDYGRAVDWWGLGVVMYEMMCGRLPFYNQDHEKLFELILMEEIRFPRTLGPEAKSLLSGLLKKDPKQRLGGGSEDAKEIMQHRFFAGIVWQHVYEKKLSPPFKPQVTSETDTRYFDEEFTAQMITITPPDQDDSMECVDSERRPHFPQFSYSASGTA
Chain of NUAK family SNF1-like kinase 2 (Q9H093 whole entry): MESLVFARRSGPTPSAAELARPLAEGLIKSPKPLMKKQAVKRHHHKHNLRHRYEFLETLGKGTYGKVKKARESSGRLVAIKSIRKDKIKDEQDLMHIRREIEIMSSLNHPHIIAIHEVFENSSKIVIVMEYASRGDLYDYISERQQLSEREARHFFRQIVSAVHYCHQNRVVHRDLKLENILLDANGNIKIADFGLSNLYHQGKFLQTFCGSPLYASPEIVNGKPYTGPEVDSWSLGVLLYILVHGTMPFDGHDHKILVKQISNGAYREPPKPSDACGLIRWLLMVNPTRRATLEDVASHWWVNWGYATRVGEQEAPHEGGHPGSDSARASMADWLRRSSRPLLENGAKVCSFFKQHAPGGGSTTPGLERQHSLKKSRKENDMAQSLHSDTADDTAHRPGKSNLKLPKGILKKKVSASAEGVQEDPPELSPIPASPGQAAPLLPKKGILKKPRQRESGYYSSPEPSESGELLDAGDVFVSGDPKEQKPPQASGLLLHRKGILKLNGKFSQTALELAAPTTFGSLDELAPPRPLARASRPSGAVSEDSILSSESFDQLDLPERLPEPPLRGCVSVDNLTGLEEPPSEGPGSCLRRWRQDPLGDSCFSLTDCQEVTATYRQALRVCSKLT

The term IC50 denotes the midpoint of a concentration-inhibition curve. Lower therefore signals higher potency. As a reminder, the Kd is the free concentration of one partner at which half of the binding sites on the other are occupied at equilibrium, for simple one-to-one binding. What is called AUC(0-t) is the area under the concentration-time curve up to a stated or last time point. A low value points to less exposure. Usually Tmax stands for the time at which the peak concentration occurs. Usually half-life stands for the time in which the quantity being followed falls by half. Read a low half-life as fast loss. For orientation: bioavailability means the share of a dose that reaches the circulation, judged against a reference dose that is usually intravenous. The low end stands for poor availability, the high end for good availability. `C=CC(=O)Nc1cccc(Oc2nc(Nc3ccc(N4CCN(C)CC4)cc3OC)ncc2Cl)c1`: the IC50 in the data set on PC-9 was 36 nM. For the same compound, the inhibition entry (in data set [1]; in [2]; in the data set with Mus musculus [13]; with Mus musculus [14]; in [20]) was “Active” in each case. Also, the dissociation constant Kd in [3] stood at 910 nM; on Focal adhesion kinase 1, 78 nM; in [4] it was 10 nM. This compound displayed an exposure AUC(0-t) in [5] of 956 ng·h/mL. In addition, the Tmax in data set [6] turned out to be 0.25 h. The same compound had a half-life in data set [7] of 2.46 h. In data set [8], this compound registered a bioavailability of 24.5%. Moreover, the concentration at 2 h in data set [9] turned out to be 80.4 ng/mL. The concentration at 0.5 h in data set [10] turned out to be 397 ng/mL. This compound yielded a concentration at 8 h in data set [11] of 59.2 ng/mL. Further, in data set [12], the Activity result is recorded as “Non-Toxic”. Moreover, the outcome with Mus musculus [15], in the data set with Mus musculus [16], in the data set with Mus musculus [17], in the data set on Mus musculus [18] and with Mus musculus [19] was Active.

Values taken from ChEMBL document CHEMBL5705889, “Novel mutant-selective EGFR kinase inhibitors against EGFR T790M” (Nature, 2009).
